Test results as given in ChEMBL document CHEMBL1138567, “Regioselective synthesis and antimicrobial screening of novel ketocarbazolodispiropyrrolidine derivatives” (2009).

Assays:
Type in all cases: functional
Details in all cases: read-out: IZ
[1] = tested on: Proteus vulgaris; assay: Antimicrobial activity against Proteus vulgaris at 25 ug/ml after 24 hrs by agar diffusion method
Outline: (§1)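 Agar well diffusion: petri plates (9 cm) with about 9 ml nutrient agar, seeded with the test organism. Wells cut with a cork borer and loaded with test compound at 25, 50, 75 or 100 per ml; tetracycline as control. Incubated 37 °C for 24 h; average inhibition-zone diameter around wells measured (mm).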

[2] = tested on: Proteus vulgaris; assay: Antimicrobial activity against Proteus vulgaris at 50 ug/ml after 24 hrs by agar diffusion method; outline: as §1
[3] = tested on: Proteus vulgaris; assay: Antimicrobial activity against Proteus vulgaris at 75 ug/ml after 24 hrs by agar diffusion method; outline: as §1
[4] = tested on: Proteus vulgaris; assay: Antimicrobial activity against Proteus vulgaris at 100 ug/ml after 24 hrs by agar diffusion method; outline: as §1
[5] = tested on: Proteus mirabilis; assay: Antimicrobial activity against Proteus mirabilis at 25 ug/ml after 24 hrs by agar diffusion method; outline: as §1
[6] = tested on: Proteus mirabilis; assay: Antimicrobial activity against Proteus mirabilis at 50 ug/ml after 24 hrs by agar diffusion method; outline: as §1
[7] = tested on: Proteus mirabilis; assay: Antimicrobial activity against Proteus mirabilis at 75 ug/ml after 24 hrs by agar diffusion method; outline: as §1
[8] = tested on: Proteus mirabilis; assay: Antimicrobial activity against Proteus mirabilis at 100 ug/ml after 24 hrs by agar diffusion method; outline: as §1
[9] = tested on: Staphylococcus aureus; assay: Antimicrobial activity against Staphylococcus aureus at 25 ug/ml after 24 hrs by agar diffusion method; outline: as §1
[10] = tested on: Staphylococcus aureus; assay: Antimicrobial activity against Staphylococcus aureus at 50 ug/ml after 24 hrs by agar diffusion method; outline: as §1
[11] = tested on: Staphylococcus aureus; assay: Antimicrobial activity against Staphylococcus aureus at 75 ug/ml after 24 hrs by agar diffusion method; outline: as §1
[12] = tested on: Staphylococcus aureus; assay: Antimicrobial activity against Staphylococcus aureus at 100 ug/ml after 24 hrs by agar diffusion method; outline: as §1
[13] = tested on: Salmonella enterica subsp. enterica serovar Typhi str. CT18; assay: Antimicrobial activity against Salmonella typhi at 25 ug/ml after 24 hrs by agar diffusion method
Outline: (§2)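 Agar well diffusion: about 9 ml nutrient agar in 9 cm Petri plates, seeded with the test organism. Wells cut with a cork borer and loaded with test compound at 25–100 per ml; tetracycline as control. Plates incubated 24 h at 37 °C. Read-out is the average diameter of the inhibition zone around each well, in mm.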

[14] = tested on: Salmonella enterica subsp. enterica serovar Typhi str. CT18; assay: Antimicrobial activity against Salmonella typhi at 50 ug/ml after 24 hrs by agar diffusion method; outline: as §2
[15] = tested on: Salmonella enterica subsp. enterica serovar Typhi str. CT18; assay: Antimicrobial activity against Salmonella typhi at 75 ug/ml after 24 hrs by agar diffusion method; outline: as §2
[16] = tested on: Salmonella enterica subsp. enterica serovar Typhi str. CT18; assay: Antimicrobial activity against Salmonella typhi at 100 ug/ml after 24 hrs by agar diffusion method; outline: as §2

| SMILES | zone of inhibition at 25 µg/mL [1] | zone of inhibition at 50 µg/mL [2] | zone of inhibition at 75 µg/mL [3] | zone of inhibition at 100 µg/mL [4] | zone of inhibition at 25 µg/mL [5] | zone of inhibition at 50 µg/mL [6] | zone of inhibition at 75 µg/mL [7] | zone of inhibition at 100 µg/mL [8] | zone of inhibition at 25 µg/mL [9] | zone of inhibition at 50 µg/mL [10] | zone of inhibition at 75 µg/mL [11] | zone of inhibition at 100 µg/mL [12] | zone of inhibition at 25 µg/mL [13] | zone of inhibition at 50 µg/mL [14] | zone of inhibition at 75 µg/mL [15] | zone of inhibition at 100 µg/mL [16] |
| --- | --- | --- | --- | --- | --- | --- | --- | --- | --- | --- | --- | --- | --- | --- | --- | --- |
| CN1C[C@@H](c2ccc(Cl)cc2)[C@@]2(CCc3c([nH]c4ccccc34)C2=O)[C@]12C(=O)c1cccc3cccc2c13 | 19 mm | 18 mm | 24 mm | > 40 mm | 12 mm | 16 mm | 24 mm | 36 mm | 14 mm | 18 mm | 22 mm | 34 mm | 13 mm | 16 mm | 21 mm | 31 mm |
| CN1C[C@@H](c2ccc([N+](=O)[O-])cc2)[C@@]2(CCc3c([nH]c4ccccc34)C2=O)C12C(=O)c1ccccc1C2=O | 12 mm | 17 mm | 18 mm | 18 mm | 9 mm | 13 mm | 18 mm | 21 mm | 11 mm | 14 mm | 18 mm | 18 mm | 9 mm | 11 mm | 13 mm | 18 mm |
| CN1C[C@@H](c2ccc([N+](=O)[O-])cc2)[C@@]2(CCc3c([nH]c4ccccc34)C2=O)[C@]12C(=O)c1cccc3cccc2c13 | 13 mm | 22 mm | 27 mm | > 40 mm | 9 mm | 13 mm | 17 mm | 21 mm | 9 mm | 16 mm | 21 mm | 31 mm | 11 mm | 14 mm | 18 mm | 25 mm |
| COc1ccc([C@@H]2CN(C)[C@@]3(C(=O)Nc4ccccc43)[C@]23CCc2c([nH]c4ccccc24)C3=O)cc1 | 11 mm | 13 mm | 18 mm | 20 mm | 9 mm | 13 mm | 16 mm | 21 mm | 12 mm | 14 mm | 17 mm | 20 mm | 12 mm | 14 mm | 18 mm | 21 mm |
| Cc1ccc([C@@H]2CN(C)[C@@]3(C(=O)Nc4ccccc43)[C@]23CCc2c([nH]c4ccccc24)C3=O)cc1 | 12 mm | 16 mm | 18 mm | 21 mm | 11 mm | 14 mm | 16 mm | 18 mm | 9 mm | 13 mm | 16 mm | 20 mm | 9 mm | 12 mm | 14 mm | 16 mm |
| CN1C[C@@H](c2ccc(Br)cc2)[C@@]2(CCc3c([nH]c4ccccc34)C2=O)[C@]12C(=O)c1cccc3cccc2c13 | 12 mm | 16 mm | 20 mm | 22 mm | 13 mm | 15 mm | 18 mm | 22 mm | 11 mm | 14 mm | 18 mm | 22 mm | 9 mm | 14 mm | 21 mm | 30 mm |
